PLAP activator: PLAP enzyme activators, biochemical, luminescence, HTS. purified PLAP enzyme, luminescent substrate read-out; stronger effect = higher value. 96,000 tested, 1.2% active. activation fold at 20 µM; in the data active = activation fold above about 2
Target sequence (P05187 whole entry, looked up): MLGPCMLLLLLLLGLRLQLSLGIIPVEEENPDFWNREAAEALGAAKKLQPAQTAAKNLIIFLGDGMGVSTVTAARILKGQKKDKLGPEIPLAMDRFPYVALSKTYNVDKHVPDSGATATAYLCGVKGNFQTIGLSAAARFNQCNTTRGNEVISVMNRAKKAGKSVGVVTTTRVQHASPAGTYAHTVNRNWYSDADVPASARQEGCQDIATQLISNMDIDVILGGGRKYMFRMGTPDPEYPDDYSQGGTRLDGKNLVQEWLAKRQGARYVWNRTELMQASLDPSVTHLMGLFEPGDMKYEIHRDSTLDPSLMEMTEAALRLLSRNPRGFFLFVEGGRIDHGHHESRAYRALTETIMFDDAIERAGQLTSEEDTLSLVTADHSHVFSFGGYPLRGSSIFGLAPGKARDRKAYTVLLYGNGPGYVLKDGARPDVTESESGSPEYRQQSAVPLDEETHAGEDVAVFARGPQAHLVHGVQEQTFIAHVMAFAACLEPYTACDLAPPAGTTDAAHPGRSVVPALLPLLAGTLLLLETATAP
AP complement: alternative complement pathway inhibitors, primary screen, biochemical, ELISA, human serum, orthogonally pooled compounds | LPS-coated ELISA, C3 deposition; tested in compound mixtures | inhibition, % at 5 µM | 62,000 tested, 0.08% active | AID 1235, 2008;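 active = inhibition above 30% in each of the two pooled mixtures holding the compound, so the lower value exceeds 30%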
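Medium: diluted human serum in Mg2+-EGTA GVB++. Assay system: human serum complement alternative pathway, C3 deposition onto LPS. Also added: Plate-bound LPS. Technique: Anti-C3 ELISA, OD 450 nm. Measure: percent inhibition. Incubation: 1 h at 37 °C. Dosing: 5 µM each compound, pools of ten, 50 µM per pool.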
tolC growth inh: growth inhibitors of E. coli tolC mutant, primary screen, strain BW25113 ΔtolC::kan, 384-well | OD615 | growth inhibition, % at 10 µM (by protocol) | 65,000 tested, 2.2% active;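 active = growth inhibition at or above a cutoff equal to the mean over every tested compound plus 3 SD, cut at about 60% in these data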;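 note: growth measured after 20 h incubation at 37 °C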
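Test system: tolC-deleted E. coli BW25113; medium: LB with kanamycin 50 µg/mL; compound: single-point testing at 10 µM; incubation: 20 h compound exposure of bacteria at 37 °C; signal: OD at 615 nm; evaluation: growth inhibition in percent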
Ecoli WT expand: growth inhibitors of wild-type E. coli, primary screen, strain BW25113, expanded library, OD600. growth inhibition, % at 100 µM. OD600 absorbance. 98,000 tested, 0.15% active. AID 710, 2007;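 active = growth inhibition above about 50% at one test dose, limit read from the data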;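 note: growth measured after 20 h incubation at 37 °C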
HePTP inh: inhibitors of human HePTP phosphatase, primary screen, biochemical, absorbance, leukemia target. Tyrosine-protein phosphatase non-receptor type 7 (Homo sapiens), P35236. recombinant HePTP phosphatase activity, OD absorbance. inhibition, % at 20 µM. 110,000 tested, 0.64% active; in the data active = inhibition above about 50%
Of the large screens only hits and unclear results are named; the others gave an inactive call. Only some compounds are listed: those with a hit (about 2.3% of all), similar ones and a draw of the others.

CCN1CCN(C(=O)Nc2ccc(Cc3ccc(NC(=O)N4CCN(CC)CC4)cc3)cc2)CC1	PLAP activator 2
O=C(Cc1ccccc1)Nc1nc(-c2cccs2)cs1	none
CC(=O)NS(=O)(=O)c1ccc(NC(=O)Nc2ccc(Cl)c(Cl)c2)cc1	none (no result: PLAP activator, AP complement, tolC growth inh, Ecoli WT expand)
C/C(=N\NC(=O)COc1ccccc1[N+](=O)[O-])c1ccc(Br)cc1	none (no result: PLAP activator, AP complement, tolC growth inh, Ecoli WT expand)
COc1ccc(CCNC(=O)C(=O)Nc2ccc(OC)c(Cl)c2)cc1	none (no result: PLAP activator, AP complement, tolC growth inh, Ecoli WT expand)
Cc1cc(O)c(/C=N/Nc2ccc(Cl)cc2)c(=O)o1	Ecoli WT expand 95.0 (no result: AP complement, tolC growth inh, HePTP inh)
CCOC(=O)Cc1csc(NC(=O)c2csc3c2CCCC3)n1	tolC growth inh 64
Cc1c(NC(=O)CSc2nnc(-c3cccc(Cl)c3)o2)c(=O)n(-c2ccccc2)n1C	none
COc1cccc2c1NC(c1ccccc1Cl)C1CC=CC21 (centres undefined)	none (no result: PLAP activator, AP complement, tolC growth inh, Ecoli WT expand)
O=C(COc1ccc(Cl)cc1)Nc1nc(-c2cccs2)cs1	tolC growth inh 69.2 (no result: PLAP activator)
Cc1occc1C(=O)NCc1cccnc1	none (no result: PLAP activator, AP complement, tolC growth inh, Ecoli WT expand)
COc1cc(CNc2ccccc2Oc2cc(=O)n(C)c(=O)n2C)cc(OC)c1OC	none (no result: AP complement, tolC growth inh, HePTP inh)
Cc1onc(-c2ccccc2)c1C(=O)Nc1sc2c(c1C#N)CCC2	tolC growth inh 69.6
COc1ccc(C2=C/C(=C/c3ccc(Cl)cc3)C(=O)O2)cc1	none (no result: PLAP activator, AP complement, tolC growth inh, Ecoli WT expand)
CC(=O)CCc1oc2ccccc2c1-c1ccc(C)o1	none (no result: PLAP activator, AP complement, tolC growth inh, Ecoli WT expand)
NC(=O)CCn1c(=S)n(CCC(N)=O)c2ccccc21	none (no result: PLAP activator, AP complement, tolC growth inh, Ecoli WT expand)
COc1ccc(C(=O)Nc2cccc(NC(=O)c3ccc(F)cc3)c2)cc1Br	none (no result: PLAP activator, AP complement, tolC growth inh, Ecoli WT expand)
CCNc1nc(SCc2ccccc2)nc(N2CCOCC2)n1	tolC growth inh 65.8
O=C(c1cccs1)N1CCN(Cc2cccc(F)c2)CC1	none (no result: PLAP activator, AP complement, tolC growth inh, Ecoli WT expand)
O=C(O)c1cc(C(=O)O)cc(S(=O)(=O)Nc2ccc(Cl)c([N+](=O)[O-])c2)c1	none (no result: PLAP activator, AP complement, tolC growth inh, Ecoli WT expand)
CCCCOc1ccc(NC2=NC3(CCCCC3)N=C(N)N2)cc1	tolC growth inh 99, Ecoli WT expand 59 (no result: PLAP activator, AP complement)
CC(=O)c1c(C)n([O-])c2ccc(C)cc2[n+]1=O	tolC growth inh 71.9, Ecoli WT expand 53.0
COc1cc(CNc2ncn[nH]2)cc(Br)c1OC	PLAP activator 2.5
c1ccc(-c2nnc(-c3ccccn3)nc2NC2CCCCC2)cc1	PLAP activator 2.4, Ecoli WT expand 100 (no result: AP complement, tolC growth inh, HePTP inh)
COC(=O)[C@H](CCSC)NC(=O)Nc1ccc(C)cc1C	PLAP activator 2.7
COCCOC(=O)c1c(C)oc2ccc(OC(=O)c3cccs3)cc12	none
Cc1cccc(N2C(N)=C(C#N)C(C#N)(C#N)C2c2ccccc2)c1 (centres undefined)	tolC growth inh 100.0
CCOC(=O)C1=C(C)N=c2s/c(=C\c3cc(Br)c(O)c(OC)c3)c(=O)n2C1c1ccc(OC)c(OC)c1 (centres undefined)	none (no result: PLAP activator, AP complement, tolC growth inh, Ecoli WT expand)
CCN(CC)C(=O)COc1ccc2oc(C)c(C(=O)OC(C)C)c2c1	PLAP activator 2.6
O=C(O)c1ccc(NC(=O)c2ccc(Cl)cc2)cc1	none (no result: PLAP activator, AP complement, tolC growth inh, Ecoli WT expand)
COc1ccc(C2CC(=O)C3=C(C2)NC(C)=C(C(=O)OCCc2ccccc2)C3c2ccncc2)cc1 (centres undefined)	none (no result: PLAP activator, AP complement, tolC growth inh, Ecoli WT expand)
CCOc1cc([N+](=O)[O-])cc(/C=C2\SC(=S)N(C)C2=O)c1O	HePTP inh 65.6 (no result: PLAP activator, AP complement, tolC growth inh, Ecoli WT expand)
O=C(c1ccccc1)c1cn[nH]c1-c1ccccc1O	PLAP activator 2.2 (no result: AP complement, tolC growth inh, HePTP inh)
Cc1c(NC(=O)C(C)Sc2nnc(-c3ccccc3)o2)c(=O)n(-c2ccccc2)n1C (centres undefined)	PLAP activator 2.1
COc1cc2c(C#N)c(N3CCCCC3)nc(N)c2c(N)n1	none
COC(=O)c1c(NC(=O)C(F)(F)F)sc(/C(C)=C/C#N)c1C	none (no result: PLAP activator, AP complement, tolC growth inh, Ecoli WT expand)
Cc1ccc(C(=O)c2cn[nH]c2-c2cc(Cl)ccc2O)cc1	PLAP activator 2.3 (no result: HePTP inh)
CCn1c(=O)c2c3c(sc2n2c(=S)[nH]nc12)CCC3	none (no result: AP complement, tolC growth inh, HePTP inh)
CNc1ccc(C(O)(C(F)(F)F)C(F)(F)F)cc1C(O)(C(F)(F)F)C(F)(F)F	tolC growth inh 62.2
COc1cc2c(C#N)c(N3CCc4ccccc4C3)nc(N)c2c(N)n1	tolC growth inh 74
O=C1c2ccccc2NC(c2ccc(Cl)c(Cl)c2)N1Cc1ccco1 (centres undefined)	none (no result: PLAP activator, AP complement, tolC growth inh, Ecoli WT expand)
CCOC(=O)c1cc(CC)sc1NC(=O)CCC(=O)O	none
c1ccc2[nH]c(SCc3ccc(-c4nnco4)cc3)nc2c1	PLAP activator 2
CCOC(=O)c1c(NC(=O)C(F)(OC)C(F)(F)F)sc(C(=O)N2CCCCC2)c1C (centres undefined)	tolC growth inh 78

Screens from PubChem.
